This is an account of results in article PMC4461448 (Analytical biochemistry, 2015).

Data set [1] can be described thus: pH titration via PheCN fluorescence to determine N-terminal pKa. The data set is classed as physicochemical. To be noted: 20 μM peptide, pH 2-12, 25 °C, excitation 275 nm. An outline of the steps:
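Peptides were HPLC-purified and mass-verified, and concentration was set optically from absorbance at 280 nm (ε 850 M−1 cm−1). Each pH was made by mixing peptide stocks in 25 mM H3PO4 and 25 mM NaOH, then read on a pH meter. Spectra were taken in a 1 cm cuvette at 1 nm resolution, 1 s/nm, with buffer background subtracted. Peak intensity was fitted to a two-state equation with linear acidic and basic baselines to give pKa (±0.1).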

The conditions of data set [2]: value belongs to the α-helical peptide, not the tripeptide; cited from earlier work.
For data set [3] the following is noted: melittin, Gly residue at the N-terminus; cited from earlier work.

Where a SMILES comes first, the peptide text is derived from it. [ ]: non-standard residue; d: D form. Phe(4-CN) = N#Cc1ccc(C[C@H](N)C(=O)O)cc1

As for `CC(=O)NCC(=O)N[C@@H](Cc1ccc(C#N)cc1)C(=O)NCC(N)=O` [*GFCNG] (Ac-Gly-[Phe(4-CN)]-Gly-NH2), in data set [1], the “pH dependence of PheCN fluorescence intensity (acid-base titration transition)” value is given as “does not show such a transition”. Regarding `C[C@H](N)C(=O)N[C@@H](Cc1ccc(C#N)cc1)C(=O)NCC(N)=O` [A, reference compound] (H-Ala-[Phe(4-CN)]-Gly-NH2), in data set [2], the “N-terminal pKa value (pKaH) of an α-helical peptide with X at the N-terminus” value (shortened to “N-terminal pKa value (pKaH) … at the N-terminus”) was 8.35. On to `N#Cc1ccc(C[C@H](NC(=O)[C@@H](N)CC(=O)O)C(=O)NCC(N)=O)cc1` [D] (H-Asp-[Phe(4-CN)]-Gly-NH2), for which the “N-terminal pKa value (pKaH) … at the N-terminus” value in data set [2] is listed as 8.25. On to `N#Cc1ccc(C[C@H](NC(=O)CN)C(=O)NCC(N)=O)cc1` [G, reference compound] (H-Gly-[Phe(4-CN)]-Gly-NH2), for which the “N-terminal pKa value (pKaH) … at the N-terminus” value in data set [2] is 8.51. Turning to `N#Cc1ccc(C[C@H](NC(=O)[C@@H](N)CCCCN)C(=O)NCC(N)=O)cc1` [K] (H-Lys-[Phe(4-CN)]-Gly-NH2), the “N-terminal pKa value (pKaH) … at the N-terminus” value in data set [2] was 8.12. `CSCC[C@H](N)C(=O)N[C@@H](Cc1ccc(C#N)cc1)C(=O)NCC(N)=O` [M, reference compound] (H-Met-[Phe(4-CN)]-Gly-NH2): the “N-terminal pKa value (pKaH) … at the N-terminus” value in data set [2] is on record as 7.83. Consider `N#Cc1ccc(C[C@H](NC(=O)[C@@H](N)CC(N)=O)C(=O)NCC(N)=O)cc1` [N] (H-Asn-[Phe(4-CN)]-Gly-NH2), for which the “N-terminal pKa value (pKaH) … at the N-terminus” value in data set [2] is given as 7.07. Take `N#Cc1ccc(C[C@H](NC(=O)[C@@H]2CCCN2)C(=O)NCC(N)=O)cc1` [P] (H-Pro-[Phe(4-CN)]-Gly-NH2): the “N-terminal pKa value (pKaH) … at the N-terminus” value in data set [2] is 8.85.

For `N#Cc1ccc(C[C@H](NC(=O)[C@@H](N)CO)C(=O)NCC(N)=O)cc1` [S] (H-Ser-[Phe(4-CN)]-Gly-NH2), the “N-terminal pKa value (pKaH) … at the N-terminus” value in data set [2] is given as 7.63.

As for `CC(C)[C@H](N)C(=O)N[C@@H](Cc1ccc(C#N)cc1)C(=O)NCC(N)=O` [V] (H-Val-[Phe(4-CN)]-Gly-NH2), in data set [2], the “N-terminal pKa value (pKaH) … at the N-terminus” value was 8.14. In the case of melittin, the “N-terminal pKa of the amino group” value in data set [3] was 7.85.
